According to ChEMBL document CHEMBL1156484, “Hot spots in prion protein for pathogenic conversion” (Proc Natl Acad Sci U S A, 2007):
The source made the active and inactive calls. The calls are words filed in the database; no cut-off is given here.

Assays:
[1] = cells; format: functional, cell-based; conditions: Mus musculus, GT1-7
[2] = Cytotoxicity against mouse GT1-7 cells at 1 uM; format: cell-based; conditions: gt1-7, 1 µM
[3] = cells; format: functional, cell-based; conditions: Mus musculus, GT1-7, 72 h
[4] = species on record: Mus musculus; test: Stabilization of recombinant mouse cellular form PrP (23-231) conformation at 10 uM
[5] = system: GT1-7; test: Effect on cellular form PrP expression in mouse GT1-7 cells; format: functional, cell-based
In short: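 Uninfected GT1-7 mouse neuronal cells (~2 × 10^5 per well) treated 15 h after plating, from 100 mM DMSO stocks diluted in medium (solvent control 0.1%), for 72 h. Lysates in Triton X-100/DOC buffer, normalized to 2 mg protein/ml. PrPC detected by Western blot with SAF32 antibody and ECL, then scanned.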

[6] = species on record: Mus musculus; test: Binding affinity to recombinant mouse cellular form PrP (23-231)
[7] = system: Mus musculus; test: Survival of intraventricularly dosed mouse infected with human transmissible spongiform encephalopathies agent Fukuoka1 at 250 ug/kg, after 42 to 70 days post-infection; format: functional
In short: (§1)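 4-week-old male ddY mice inoculated in the right temporal lobe with 20 μl of 10% FK-1 (Fukuoka-1) infected brain homogenate. Drug in 5% glucose/saline (10 mg/ml stock, 0.2-μm filtered) given at 250 μg/kg per day by intraventricular osmotic-pump infusion over the stated d.p.i. window. Vehicle-only controls. Mice examined daily for neurological signs; survival analysed by Kaplan–Meier.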

[8] = system: Mus musculus; test: Survival of intraventricularly dosed mouse infected with human transmissible spongiform encephalopathies agent Fukuoka1 at 250 ug/kg, after 70 to 98 days post-infection; format: functional
In short: as §1

Compound	IC50 [1]	Activity [2]	also measured
Cc1ccc(C(=O)Nc2cccc([N+](=O)[O-])c2C)cc1I	> 100 µM	Toxic	
O=c1n(S(=O)(=O)c2ccc(Cl)cc2)c2ccccc2n1S(=O)(=O)c1ccc(Cl)cc1	> 100 µM	Toxic	
C=CCSC1=N/C(=C\c2ccccc2Br)C(=O)S1	> 100 µM	Toxic	
O=C(CN1CCCC1)Nc1ccc(Cc2ccc(NC(=O)CN3CCCC3)cc2)cc1			IC50 [3]: 1.35 µM; Activity [4]: Stable; Activity [5]: inactive; Activity [6]: 3.9 ×10⁻⁶ M; Survival [7]: 132.3 days; Survival [8]: 141.5 days
Cc1ccc(N2C(=O)c3ccc(C(=O)OCC(C)C)cc3C2=O)cc1C	> 100 µM	Toxic	
O=C(O)/C=C/C(=O)Nc1ccc(Cc2ccc(NC(=O)/C=C/C(=O)O)cc2)cc1	> 100 µM	Toxic	
Cc1c(NC(=O)c2cccc(I)c2)ccc([N+](=O)[O-])c1C	> 100 µM	Toxic	
C=CCc1cc(/C=C2/C(=O)NC(=S)N(CC=C)C2=O)cc(OC)c1O	> 100 µM	Toxic	
COc1ccc(C(=O)c2ccc(Br)c([N+](=O)[O-])c2)cc1C	> 100 µM	Toxic	
O=C(c1cccc(I)c1)c1cccc(I)c1	> 100 µM	Toxic	
O=C(Nc1cc(Cl)c(Cl)cc1Cl)Nc1cc(Cl)c(Cl)cc1Cl	> 100 µM	Toxic	
C[C@]12CCC(=O)C=C1CC[C@@H]1[C@@H]2[C@@H](O)C[C@@]2(C)[C@H]1CC[C@]2(O)C(=O)COC(=O)CCC(=O)O [HYDROCORTISONE HEMISUCCINATE ANHYDROUS]	> 100 µM	Toxic	
O=C(c1ccc(I)c([N+](=O)[O-])c1)c1ccc(I)c([N+](=O)[O-])c1	> 100 µM	Toxic	
CC(=O)[C@H]1CC[C@H]2[C@@H]3C[C@H](O)[C@@H]4C[C@H](O)CC[C@]4(C)[C@H]3CC[C@]12C	> 100 µM	Toxic	
O=C(Nc1ccc(Cc2ccc(NC(=O)C(Cl)(Cl)Cl)cc2)cc1)C(Cl)(Cl)Cl	> 100 µM	Toxic	
CC1CCCN(C(=O)Nc2ccc(Cc3ccc(NC(=O)N4CCCC(C)C4)cc3)cc2)C1 (configuration not stated)	> 100 µM	Toxic	
COc1ccc(C(=O)NNC(=O)c2ccc(OC)c(I)c2)cc1Br	> 100 µM	Toxic	
O=C(Nc1ccc2ccccc2c1)c1cccc(C(=O)Nc2ccc3ccccc3c2)c1	> 100 µM	Toxic	
O=C1C=CC(=O)N1c1ccc(Cc2ccc(N3C(=O)C=CC3=O)c(Cl)c2)cc1Cl	> 100 µM	Toxic	
COc1ccc(NC(=O)c2cc(Br)ccc2I)cc1Cl	> 100 µM	Toxic	
CS(=O)(=O)O[C@H]1C[C@H](n2cc(F)c(=O)[nH]c2=O)O[C@@H]1CO	> 100 µM	Toxic	
O=C1C=CC(=O)N1c1ccc(Cc2ccc(N3C(=O)C=CC3=O)cc2)cc1	> 100 µM	Toxic	

Compound	IC50 [1]	Activity [2]	also measured
O=C(Nc1ccc(I)cc1)c1ccccc1I	> 100 µM	Toxic	
O=C(Nc1ccc(I)cc1)c1cccc(I)c1	> 100 µM	Toxic	
O=S(=O)(c1cc(Cl)cc(Br)c1O)c1cc(Cl)cc(Br)c1O	> 100 µM	Toxic	
O=C(N/N=C/c1cc(Cl)cc(Cl)c1O)c1cccc(I)c1	> 100 µM	Toxic	
Cc1sc(C(O)c2sc(C)c(C)c2I)c(I)c1C	> 100 µM	Toxic	
O=C(Nc1ccc(Cc2ccc(NC(=O)c3cccc([N+](=O)[O-])c3)cc2)cc1)c1cccc([N+](=O)[O-])c1	> 100 µM	Toxic	
COc1ccc(C(=O)N=C2C=C(Br)C(=O)C(Br)=C2)cc1	> 100 µM	Toxic	
O=C(Nc1ccc(NC(=O)c2cccc3ccccc23)cc1)c1cccc2ccccc12	> 100 µM	Toxic	
CCCCOC(=O)c1ccc2c(c1)C(=O)N(c1ccc(Oc3ccccc3)cc1)C2=O	> 100 µM	Toxic	
Cc1nc2c(n1CCO)C(=O)c1nc(C)n(CCO)c1C2=O	> 100 µM	Toxic	
COc1ccccc1C(=O)c1c(C(=O)O)ccc2ccccc12	> 100 µM	Toxic	
CCN(CCO)CCNc1ccc(C)c2sc3ccccc3c(=O)c12	> 100 µM	Toxic	
O=C(O)c1ccc(C(=O)O)c(C(=O)Nc2ccc3c(c2)-c2ccccc2C3)c1	> 100 µM	Toxic	
Cc1ccc(N2C(=O)c3ccc(C(=O)OCC(C)C)cc3C2=O)cc1Cl	> 100 µM	Toxic	
CC(=O)CC(=O)Nc1ccc(Cc2ccc(NC(=O)CC(C)=O)cc2)cc1	> 100 µM	Toxic	
O=C(CCl)Nc1ccc(Cc2ccc(NC(=O)CCl)cc2)cc1	> 100 µM	Toxic	
Cc1ccc(S(=O)(=O)Nc2ccccc2N(C)S(=O)(=O)c2ccc(C)cc2)cc1	> 100 µM	Toxic	
O=C(Nc1ccc(I)cc1C(=O)O)c1ccc(Cl)cc1	> 100 µM	Toxic	
CC(=O)Nc1ccc(Cc2ccc(NC(C)=O)cc2)cc1	> 100 µM	Toxic	
CCCCOC(=O)c1ccc(NC(=O)Nc2cc(C)ccc2C)cc1	> 100 µM	Toxic	
O=C(CN1CCCCC1)Nc1ccc(Cc2ccc(NC(=O)CN3CCCCC3)cc2)cc1	> 100 µM	Toxic	
O=C(CN1CCOCC1)Nc1ccc(Cc2ccc(NC(=O)CN3CCOCC3)cc2)cc1	> 100 µM	Toxic	
